Data set [1] relates to Mus musculus. As to the kind of experiment: Anticonvulsant activity in Kunming mouse assessed as protection against maximal electroshock-induced seizures at 30 mg/kg, ip after 0.5 hrs. The format is functional, organism-based. More on the design: dose 30 mg/kg. (In general: Protection in the maximal electroshock model is a classic sign of anticonvulsant action.)
Data set [2] concerns Mus musculus. The experiment in a line: Anticonvulsant activity in Kunming mouse assessed as protection against maximal electroshock-induced seizures at 100 mg/kg, ip after 0.5 hrs. It counts as functional, organism-based. More on the design: dose 100 mg/kg.
Data set [3] has as its system Mus musculus. The experiment in a line: Anticonvulsant activity in Kunming mouse assessed as protection against maximal electroshock-induced seizures at 30 mg/kg, ip after 4 hrs. It counts as functional, organism-based. More on the design: dose 30 mg/kg.
Data set [4] relates to Mus musculus. The experiment in a line: Anticonvulsant activity in Kunming mouse assessed as protection against maximal electroshock-induced seizures at 300 mg/kg, ip after 4 hrs. It counts as functional, organism-based. More on the design: dose 300 mg/kg.
Data set [5] has as its system Mus musculus. The experiment in a line: Anticonvulsant activity in Kunming mouse assessed as protection against subcutaneous pentylenetetrazole-induced seizures at 30 mg/kg, ip after 0.5 hrs. More on the design: dose 30 mg/kg. It counts as functional, organism-based. In outline: (§1)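 Male Kunming mice (20 ± 2.0 g) received the compound ip as a suspension in 0.5% methylcellulose at 30, 100 or 300 mg/kg, one to four mice per dose. Pentylenetetrazole in 0.9% saline was given sc at 0.5 h and 4.0 h after dosing. Protection meant no threshold seizure (one clonic spasm episode of at least 5 s). Scored as protected/tested.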

The test system of data set [6] is Mus musculus. The experiment in a line: Anticonvulsant activity in Kunming mouse assessed as protection against subcutaneous pentylenetetrazole-induced seizures at 30 mg/kg, ip after 4 hrs. It counts as functional, organism-based. More on the design: dose 30 mg/kg. In outline:
as §1

Data set [7] deals with Mus musculus. The experiment in a line: Anticonvulsant activity in Kunming mouse assessed as protection against subcutaneous pentylenetetrazole-induced seizures at 100 mg/kg, ip after 4 hrs. It counts as functional, organism-based. More on the design: dose 100 mg/kg. In outline:
as §1

Data set [8] concerns Mus musculus. As to the kind of experiment: Neurotoxicity in Kunming mouse assessed as minimum motor impairment at 30 mg/kg, ip after 0.5 hrs by rotarod test. More on the design: dose 30 mg/kg, route intraperitoneal. Particulars: in vivo. The format is toxicity, organism-based. In outline:
(§2)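 Rotorod neurotoxicity in male Kunming mice (20 ± 2.0 g) given ip doses of 30, 100 or 300 mg/kg as a suspension in 0.5% methylcellulose, one to four mice per dose. Motor impairment was examined at 0.5 h and 4.0 h after injection. Reported as number of animals showing toxicity/number tested.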
A general note: The rotarod test checks motor coordination on a turning rod.

Data set [9] concerns Mus musculus. As to the kind of experiment: Neurotoxicity in Kunming mouse assessed as minimum motor impairment at 100 mg/kg, ip after 0.5 hrs by rotarod test. The format is toxicity, organism-based. More on the design: dose 100 mg/kg, route intraperitoneal. Particulars: in vivo. In outline:
as §2

Data set [10] deals with Mus musculus. The experiment in a line: Neurotoxicity in Kunming mouse assessed as minimum motor impairment at 300 mg/kg, ip after 0.5 hrs by rotarod test. It counts as toxicity, organism-based. More on the design: dose 300 mg/kg, route intraperitoneal. To be noted: in vivo. In outline:
as §2

Data set [11] relates to Mus musculus. The experiment in a line: Neurotoxicity in Kunming mouse assessed as minimum motor impairment at 30 mg/kg, ip after 4 hrs by rotarod test. It counts as toxicity, organism-based. More on the design: dose 30 mg/kg, route intraperitoneal. Particulars: in vivo. In outline: as §2
Data set [12] concerns Mus musculus. The experiment in a line: Neurotoxicity in Kunming mouse assessed as minimum motor impairment at 100 mg/kg, ip after 4 hrs by rotarod test. The format is toxicity, organism-based. More on the design: dose 100 mg/kg, route intraperitoneal. Particulars: in vivo. In outline: as §2
Data set [13] has as its system Mus musculus. As to the kind of experiment: Neurotoxicity in Kunming mouse assessed as minimum motor impairment at 300 mg/kg, ip after 4 hrs by rotarod test. It counts as toxicity, organism-based. More on the design: dose 300 mg/kg, route intraperitoneal. To be noted: in vivo. In outline: as §2
Data set [14] relates to Rattus norvegicus. The experiment in a line: Neurotoxicity in Kunming rat assessed as minimum motor impairment at 30 mg/kg, po after 0.25 hrs by rotarod test. It counts as toxicity, organism-based. More on the design: dose 30 mg/kg, route oral. To be noted: in vivo. In outline:
(§3)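 Rotorod neurotoxicity in male Kunming rats (250 ± 5.0 g) given 30 mg/kg po, four rats per compound. Motor impairment was assessed at 0.25, 0.5, 1, 2 and 4 h after oral administration.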

Data set [15] deals with Rattus norvegicus. The experiment in a line: Neurotoxicity in Kunming rat assessed as minimum motor impairment at 30 mg/kg, po after 0.5 hrs by rotarod test. More on the design: dose 30 mg/kg. The format is functional, organism-based. In outline: as §3
Data set [16] relates to Rattus norvegicus. The experiment in a line: Neurotoxicity in Kunming rat assessed as minimum motor impairment at 30 mg/kg, po after 1 hr by rotarod test. The format is functional, organism-based. More on the design: dose 30 mg/kg. In outline: as §3
The subject of data set [17] is Rattus norvegicus. As to the kind of experiment: Neurotoxicity in Kunming rat assessed as minimum motor impairment at 30 mg/kg, po after 2 hrs by rotarod test. It counts as functional, organism-based. More on the design: dose 30 mg/kg. In outline:
as §3

Data set [18] concerns Rattus norvegicus. As to the kind of experiment: Neurotoxicity in Kunming rat assessed as minimum motor impairment at 30 mg/kg, po after 4 hrs by rotarod test. It counts as functional, organism-based. More on the design: dose 30 mg/kg. In outline: as §3
In data set [19] the test system is Rattus norvegicus. The experiment in a line: Anticonvulsant activity in Kunming rat assessed as protection against subcutaneous pentylenetetrazole-induced seizures at 30 mg/kg, po after 0.5 hrs. The format is functional.
Data set [20] has as its system Rattus norvegicus. As to the kind of experiment: Anticonvulsant activity in Kunming rat assessed as protection against subcutaneous pentylenetetrazole-induced seizures at 30 mg/kg, po after 1 hr. The format is functional.
The test system of data set [21] is Mus musculus. The experiment in a line: Anticonvulsant activity in Kunming mouse assessed as protection against maximal electroshock-induced seizures at 100 mg/kg, ip after 4 hrs. More on the design: dose 100 mg/kg. The format is functional, organism-based.
Data set [22] deals with Mus musculus. As to the kind of experiment: Anticonvulsant activity in Kunming mouse assessed as protection against subcutaneous pentylenetetrazole-induced seizures at 100 mg/kg, ip after 0.5 hrs. It counts as functional, organism-based. More on the design: dose 100 mg/kg. In outline:
as §1

Data set [23] deals with Mus musculus. The experiment in a line: Anticonvulsant activity in Kunming mouse assessed as protection against subcutaneous pentylenetetrazole-induced seizures at 300 mg/kg, ip after 0.5 hrs. It counts as functional, organism-based. More on the design: dose 300 mg/kg. In outline: as §1
The subject of data set [24] is Rattus norvegicus. As to the kind of experiment: Anticonvulsant activity in Kunming rat assessed as protection against maximal electroshock-induced seizures at 30 mg/kg, po after 0.25 hrs. It counts as functional. In outline:
(§4)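 Male Kunming rats (250 ± 5.0 g) were dosed orally at 30 mg/kg, four rats per compound. Seizures were induced by a 150-mA corneal current for 0.2 s at 0.25, 0.5, 1, 2 and 4 h after dosing. Readout was the number of rats out of four protected against hindlimb tonic extension.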

For data set [25], the system named is Rattus norvegicus. The experiment in a line: Anticonvulsant activity in Kunming rat assessed as protection against maximal electroshock-induced seizures at 30 mg/kg, po after 0.5 hrs. It counts as functional. In outline: as §4
The subject of data set [26] is Rattus norvegicus. The experiment in a line: Anticonvulsant activity in Kunming rat assessed as protection against maximal electroshock-induced seizures at 30 mg/kg, po after 1 hr. It counts as functional. In outline: as §4
Data set [27] concerns Rattus norvegicus. As to the kind of experiment: Anticonvulsant activity in Kunming rat assessed as protection against maximal electroshock-induced seizures at 30 mg/kg, po after 2 hrs. The format is functional. In outline: as §4
Data set [28] deals with Rattus norvegicus. As to the kind of experiment: Anticonvulsant activity in Kunming rat assessed as protection against maximal electroshock-induced seizures at 30 mg/kg, po after 4 hrs. The format is functional. In outline:
as §4

The subject of data set [29] is Mus musculus. The experiment in a line: Anticonvulsant activity in ip dosed Kunming mouse assessed as protection against maximal electroshock-induced seizures. The format is functional. In outline: (§5)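 Quantitative phase-II study in groups of 10 male Kunming mice. A range of ip doses in 0.5% carboxymethyl cellulose-0.9% saline (0.1 ml) was given until at least three points fell within 10–90% seizure protection (MES or scPTZ) or minimal neurotoxicity. Rotorod toxicity was read 30 min after dosing.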

Data set [30] concerns Mus musculus. As to the kind of experiment: Anticonvulsant activity in ip dosed Kunming mouse assessed as protection against subcutaneous pentylenetetrazole-induced seizures. It counts as functional. In outline:
as §5

Data set [31] in a line: Neurotoxicity in ip dosed Kunming mouse assessed as minimum motor impairment by rotarod test. It counts as toxicity, organism-based. To be noted: in vivo. In outline:
as §5

For data set [32], the system named is Mus musculus. The experiment in a line: Protective index, ratio of TD50 for neurotoxicity in ip dosed Kunming mouse to ED50 for Kunming mouse by MES test. The format is functional.
Data set [33] concerns Mus musculus. The experiment in a line: Protective index, ratio of TD50 for neurotoxicity in ip dosed Kunming mouse to ED50 for Kunming mouse by sPTZ test. The format is functional.
Data set [34] deals with Mus musculus. As to the kind of experiment: Anticonvulsant activity in ip dosed Kunming mouse assessed as time peak effect. It counts as functional.

Each structure is given as a SMILES string. Calls of active or inactive are those of the source. Where only a bound is given, the exact number is not on record here.

For `COc1cccc(C2CC23NC(=O)N(C)C3=O)c1OC` (configuration not stated), the result in the data set with Mus musculus [1], in the data set on Mus musculus [2] and with Mus musculus [4] was Active. Further, the outcome in the data set with Mus musculus [3], in the data set with Mus musculus [5], in the data set on Mus musculus [6], with Mus musculus [7] and with Rattus norvegicus [20] was inactive. Moreover, the Activity entry with Mus musculus [8] is on record as “Non-toxic”; in the data set on Mus musculus [9], “Non-toxic”; in the data set on Mus musculus [10] it was “Toxic”; with Mus musculus [11], “Non-toxic”; in the data set on Mus musculus [12] it was “Non-toxic”; in the data set with Mus musculus [13] it was “Non-toxic”. For the same compound, the Activity entry in the data set on Rattus norvegicus [14] is “Non-toxic”; in the data set on Rattus norvegicus [15], “Not toxic”; in the data set on Rattus norvegicus [16], “Not toxic”; in the data set with Rattus norvegicus [17], “Not toxic”; in the data set on Rattus norvegicus [18] it was “Not toxic”; with Rattus norvegicus [19], 25%.
As a reminder, the ED50 is the midpoint of the dose-response relation. A word on the TD50: it is the 50% point of the dose-response relation for the toxic effect studied. As for `CN1C(=O)NC2(CC2c2ccc(S(C)(=O)=O)cc2)C1=O` (configuration not stated), the outcome in the data set with Mus musculus [1], with Mus musculus [21], in the data set with Mus musculus [4], with Mus musculus [5], in the data set with Mus musculus [22] and in the data set with Mus musculus [23] was Active. In addition, the result in the data set on Mus musculus [6] and with Rattus norvegicus [24] was inactive. The Activity result in the data set with Mus musculus [8] was “Non-toxic”; in the data set on Mus musculus [9], “Non-toxic”; in the data set with Mus musculus [11], “Non-toxic”; in the data set with Mus musculus [12], “Non-toxic”; in the data set on Mus musculus [13], “Non-toxic”; in the data set with Rattus norvegicus [25], 50%. The Activity in the data set with Rattus norvegicus [26] is 50%; in the data set with Rattus norvegicus [27], 75%; in the data set with Rattus norvegicus [28], 75%; in the data set with Rattus norvegicus [14], “Non-toxic”; with Rattus norvegicus [15], “Not toxic”; in the data set with Rattus norvegicus [16], “Not toxic”. For the same compound, the Activity result in the data set on Rattus norvegicus [17] was “Not toxic”; in the data set on Rattus norvegicus [18] it was “Not toxic”; in the data set on Rattus norvegicus [20] it was 25%. Moreover, the ED50 amounted to 12.5 mg/kg with Mus musculus [29] and 427 mg/kg in the data set with Mus musculus [30]. The TD50 in data set [31] was 310 mg/kg. Moreover, the PI with Mus musculus [32] was 24.8; in the data set with Mus musculus [33], 0.73. Also, the Time in the data set with Mus musculus [34] stood at 0.5 h.
`O=C1NC(=O)C(c2ccccc2)(c2ccccc2)N1` [PHENYTOIN]: in the data set with Rattus norvegicus [25], the outcome was Active. Also, in the data set on Mus musculus [30], the ED50 is over 300 mg/kg. Further, the Time with Mus musculus [34] came to 2 h.
